From PubChem BioAssay
In the library only some 0.54% were active in any assay of this set; here they are far more common.
PP5 inh: PP5 (human) phosphatase inhibition; AID 1987; 320,000 compounds, 0.18% hits; P53041; purified PP5c, OMFP substrate fluorescence; inhibition, % at 6.7 µM;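 active = inhibition above the campaign's mean inhibition across all tested compounds plus 3 SD, cut at about 9.5% in these data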;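 also: 0% = DMSO only and 100% = 100 µM cantharidin control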
ASAP1 GAP inh: inhibitors of human ASAP1 ArfGAP activity; 360,000 compounds, 0.19% hits; inhibition, % at 16.5 µM; ASAP1-stimulated ARF1 GTP hydrolysis, GDP FP detection; AID 624377; in the data active = inhibition above about 25%;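 also: 0% = vehicle with enzyme and substrate and 100% = no enzyme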
PKD1 inh: inhibitors of human PKD1 kinase. Q15139. PKD1 kinase fluorescence polarization assay. inhibition, % (no concentration beside the values). 200,000 compounds, 0.056% hits. AID 797; in the data active = inhibition above about 50%
ARFGAP1 inh: rat ARFGAP1 inhibition; Q62848; Arfgap1-stimulated ARF1 GTP hydrolysis, GDP FP detection; inhibition, % at 16.5 µM; 360,000 compounds, 0.26% hits;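 active = inhibition above a per-plate limit, mean inhibition of low control wells plus 3 SD, cut at about 25% in these data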;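 also: 0% = DMSO wells with enzyme and 100% = wells lacking Arfgap1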
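Assay system: Rat Arfgap1 GAP domain (His6, aa 1-136), purified enzyme | Buffer or medium: HEPES 25 mM pH 7.5, NaCl 150 mM, MgCl2, DTT | Schedule: GTP hydrolysis reaction 2 h at 25 °C | Signal: FP of antibody-bound GDP Alexa 633 tracer, ex 620/em 688 nm | Measure: Percent inhibition of Arfgap1-stimulated GTP hydrolysis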
PP5 inh confirm: confirmation of human PP5 phosphatase inhibitors. shares compounds with PP5 inh. Purified PP5, fluorogenic phosphatase substrate, fluorescence. inhibition, % at 6.7 µM. 460 compounds, 22% hits; in the data active = inhibition above about 9.5%
PP1 inh counter: PP1 phosphatase inhibition, counter-screen for PP5 inhibitors. shares compounds with PP5 inh. PP1 enzyme, fluorescent phosphatase substrate. inhibition, % at 6.7 µM. 460 compounds, 4% hits. AID 2355; in the data active = inhibition above about 16%
* hit, by the source's call; nt = not tested or not shown.

SMILES	PP5 inh	ASAP1 GAP inh	PKD1 inh	ARFGAP1 inh	PP5 inh confirm	PP1 inh counter
CC(Nc1nc(-c2ccncc2)nc2ccccc12)c1ccccc1 (stereo unspecified)	4	2	nt	1	nt	nt
Cc1cc(O)cc(=O)n1-c1cc(F)c(F)c(F)c1	nt	-9	nt	-13	nt	nt
COc1cccc(-c2cc(C(=O)Nc3cnn(Cc4ccc(F)cc4)c3)no2)c1	14*	5	-14	5	0	-4
Cc1ccc(C)c(N2CCN(C(=O)Cc3ccc(-n4c(=O)[nH]c5ccsc5c4=O)cc3)CC2)c1	13*	0	2	-6	-4	-4
CCNc1ccc2noc3c2c1C(=O)c1ccccc1-3	-19	3	41	12	nt	nt
CCOC(=O)c1ccc(-c2ccc(N3C(c4cccc(OC)c4)=Cc4ccc(F)cc4C3CC(C)=O)cc2)cc1F (stereo unspecified)	nt	-10	nt	2	nt	nt
CC1(C(=O)Nc2ccc3c(c2)OCCO3)CC1(Cl)Cl (stereo unspecified)	19*	-1	nt	12	-5	-4
CCOC(=O)Cc1csc(NC(=O)c2ccc(Cl)nc2)n1	13*	-4	-6	-2	-7	-3
O=C(NCc1ccccc1)C(C1CC1)n1c(=O)c(-c2ccco2)nc2ccccc21 (stereo unspecified)	nt	-5	nt	-15	nt	nt
Cc1ccc(S(=O)(=O)N2[C@@H](Cc3ccccc3)CO[C@H]2CC(=O)c2ccccc2)cc1	nt	-4	nt	2	nt	nt
CCc1ccccc1NC(=O)C1C2C=CC(O2)C1C(=O)O (stereo unspecified)	21*	9	nt	-6	-2	4
CCn1nnc(-c2ccccc2NS(=O)(=O)c2ccc(S(=O)(=O)N(C)C3CCCCC3)cc2)n1	12*	12	-1	5	-3	-1
COc1ccc(Br)c(C(=O)Nc2ccc(F)cc2)c1	16*	-4	nt	3	-3	-4
Cc1ccc(NC(=O)CCC(=O)NNC(=O)COc2ccc([N+](=O)[O-])cc2)cc1C	4	-14	nt	-9	nt	nt
CC1(OC(=O)C2CCCC2)C(=O)C=C2C=C(c3ccsc3)N(CCCCO)C=C2C1=O (stereo unspecified)	10*	-1	nt	-5	44*	18*
O=C(O)CC1(CC(=O)Nc2ccc(F)cc2F)CCCCC1	-2	-3	nt	2	nt	nt
CCOC(=O)c1c(NC(=O)CN2C(=O)NC3(CCC(C)CC3)C2=O)sc(C)c1-c1ccc(C)cc1 (stereo unspecified)	0	-6	-4	9	nt	nt
CC(=O)C(C(C)=O)C1(O)C(=O)c2ccccc2C1=O	14*	27*	-3	32*	38*	3
CC(=O)C1=C(C)N(CC(C)C)C(=S)NC1c1cccc(Cl)c1 (stereo unspecified)	nt	-2	nt	-4	nt	nt
CC(C)(C)OC(=O)NCCCC[C@H](NC(=O)c1nc[nH]c1C(=O)NC1CCN(C(=O)OC(C)(C)C)CC1)C(=O)OC(C)(C)C	11*	17	nt	6	9	10
Cc1snc(S(=O)(=O)/C(C#N)=N/Nc2ccc(C(F)(F)F)cc2)c1C#N	10*	6	-5	5	7	12
CCCNCC1C(Oc2ccc(Cl)cc2Cl)C(=O)N1c1cccc(C)c1C (stereo unspecified)	4	8	-6	6	nt	nt
COc1cccc(C(=O)N[C@H](C(=O)N2CCC[C@H]2C(=O)NC2CCCC2)C2CCCCC2)c1	nt	-6	nt	13	nt	nt
C[C@H](NC(=O)c1ncn2c1c(=O)[nH]c1ccc(Br)cc12)c1ccccc1	nt	10	nt	-3	nt	nt
COC(=O)c1ccc(COc2cccn3c(N(C)C(=O)CCC4CCCC4)c(C)nc23)cc1	nt	0	nt	13	nt	nt
SMILES	PP5 inh	ASAP1 GAP inh	PKD1 inh	ARFGAP1 inh	PP5 inh confirm	PP1 inh counter
COc1ccc(C2=NCN(c3ccc(C)cc3)C(=S)N2)cc1	11*	7	-6	-10	-2	-2
COc1ccc(C(C(=O)NC(C)(C)C)n2c(=O)c(-c3cc4ccccc4[nH]3)nc3ccccc32)cc1 (stereo unspecified)	nt	22	nt	7	nt	nt
Cc1ccc(Cl)cc1NC(=O)N(C)CCOC(=O)Nc1cccc(Cl)c1	nt	13	nt	8	nt	nt
CCC(CC)C(=O)Nc1cccc(C(=O)Nc2ccc(S(=O)(=O)Nc3ccc(C)cc3)cc2)c1	10*	18	-8	19	4	2
Oc1cccc(/C=N/Nc2cc(N3CCCC3)nc(N3CCCC3)n2)c1	16*	14	-2	10	37*	10
CC(=O)Nc1ccc(S(=O)(=O)N2CCN(c3nc(NC4CCCC4)c4ccccc4n3)CC2)cc1	12*	18	-9	39*	2	0
